# Shown are actives, neighbours in structure and some others; about 3.3% of the full set was active somewhere.
# FXN GAA850 act: FXN promoter activators, primary screen, cell-based, luciferase luminescence, HEK293 lucGAA850; HEK293 lucGAA850 FXN promoter luciferase reporter, 24 h; percent of 10 µM SAHA response; activation, % at 6 µM; 360,000 tested, 0.56% active;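 active = activation above the average of all compounds screened plus 3 SD, cutoff fixed separately per campaign, cut at about 7.5% in these data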;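 also: 0% = DMSO wells and 100% = 10 µM SAHA wells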
# AHR act: AHR activators, primary screen, cell-based, luminescence, luciferase reporter, human; Aryl hydrocarbon receptor (Homo sapiens), P35869; AHR-responsive luciferase reporter cells; activation, % at 5 µM; 320,000 tested, 2.5% active; in the data active = activation above about 47%;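 also: 0% = vehicle wells and 100% = reference agonist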
# ABCB6 inh 2: ABCB6 transporter inhibitors, primary screen, K562-ABCB6 cells, flow cytometry, MLPCN library. fluorescence ratio to DMSO, % at 10 µM. 360,000 tested, 0.19% active. K562-ABCB6 porphyrin accumulation, 1 h; stronger effect = lower value. AID 602162, 2011;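 active = fluorescence ratio to DMSO below 75%, the collection mean minus 3 SD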;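 also: signal is porphyrin accumulated inside mitochondria; 100% equals median channel fluorescence of DMSO control wells; lower ratio means ABCB6 inhibition with less porphyrin fluorescence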
# STAT3 activator: IL-6 driven STAT3 reporter potentiators, primary screen, U3A cells, luciferase, luminescence, MLSCN library. IL-6 STAT3-luciferase reporter; 100% = signal with IL-6 EC80 alone. activation (% of control), % at 5.6 µM. 190,000 tested, 0.91% active. AID 871, 2007;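 active = activation above the screen-wide mean of compound activation plus 3 SD, cut at about 130% in these data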;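 also: 0% = background luminescence of wells with medium and substrate only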
#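 Test system: Human STAT1-deficient U3A cells with stable STAT3-luciferase reporter | Also added: Interleukin-6, 33 ng/mL | Timing: Compound pre-incubation 1 h before IL-6, then 6 h stimulation at 37 °C | Technique: Luciferase reporter luminescence | Read-out: Percent of IL-6-only median luminescence | Benchmarks: IL-6-only wells as 100% reference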
# Numbers without * were called inactive; . = not tested or not shown.
SMILES,FXN GAA850 act,AHR act,ABCB6 inh 2,STAT3 activator
Clc1ccc(-c2nc3nc4ccccc4nc3n2Cc2ccco2)cc1,1,53*,83,100
CCOCC(=O)Nc1c(C(=O)Nc2ccccc2OC)oc2ccccc12,0,73*,105,91
CC(C)(C)c1ccc(OCC(O)CN2CCN(C(=O)c3ccccc3)CC2)cc1 (stereo not drawn),2,-3,96,.
COc1ccc(C(N)=O)cc1NC(=O)c1cccc(F)c1,2,61*,99,118
COC(=O)c1ccccc1COc1cccn2c(N(C)CC3CC3)c(C)nc12,3,.,93,.
Cc1ccc(/C=C/C(=O)N2CCN(c3ncccn3)CC2)o1,5,1,95,97
NC(=O)c1cc(S(=O)(=O)NCc2ccccc2)cs1,0,3,100,.
O=C(NCc1ccccn1)c1cccc(S(=O)(=O)Nc2ccccc2Cl)c1,1,-2,93,.
O=C(NC1CCN(Cc2ccccc2)CC1)c1[nH]c(C(F)(F)F)nc1-c1ccccc1,.,.,92,.
CCOC(=O)c1c(C)n(C)c2ccc(OC)c(NC(=O)CCN3CCC(Cc4ccccc4)CC3)c12,0,66*,98,.
C=CCOc1ccc(C(=O)Nc2ncn[nH]2)cc1,1,66*,106,.
COc1ccc(/C=N/NC(=O)CCn2c3ccccc3c3ccccc32)cc1OC,2,69*,99,101
Cc1ccc(NC(=O)COC(=O)c2sccc2C)cc1S(=O)(=O)N1CCOCC1,1,2,94,95
C=CCn1c(SCC(=O)Nc2cccc(S(=O)(=O)N(C)c3ccccc3)c2)nnc1C1CC1,1,1,97,.
C=CCn1c(SCC#N)nc2c(c1=O)C(C)(C)Cc1ccccc1-2,5,0,100,98
COc1cc(OC)cc(C(=O)Nc2ccc(NC(=O)c3ccco3)c(C)c2)c1,2,8,101,.
COc1ccc(/C=N/n2cnnc2)cc1Br,3,3,98,.
COc1ccc(Cl)cc1C(=O)N/N=C/c1ccc(N2CCOCC2)cc1,1,53*,102,97
c1ccc(-n2nnnc2Oc2ccc(-n3ccnc3)cc2)cc1,-3,72*,96,91
CC(=O)C1=C(O)C(=O)N(c2ccc(Br)cc2)C1c1ccc(Br)cc1 (stereo not drawn),-1,49*,99,.
Cn1nc([N+](=O)[O-])nc1S(C)(=O)=O,18*,.,97,99
COc1ccc(/C=N/Nc2nc(C)cc(=O)[nH]2)cc1OC,3,.,102,.
C/C(O)=C(/C=Nc1ccccc1)C(=O)Nc1ccccc1,2,48*,90,112
COc1cc2nc(Nc3ccc(C)c(C)c3)nc(N)c2cc1OC,0,12,106,.
Fc1ccccc1-c1cc2ncccc2cn1,2,67*,100,.
SMILES,FXN GAA850 act,AHR act,ABCB6 inh 2,STAT3 activator
CCOCc1nnc(NC(=O)c2ccc3c(c2)OCO3)s1,4,122*,102,.
C(=N\NC1=Nc2cccc3cccc1c23)/c1ccccc1,7,28,140,144*
CC1CCN(c2ccccc2NC(=S)NC(=O)c2ccc(-c3cccc([N+](=O)[O-])c3)o2)CC1,-1,1,89,101
CC(=O)Nc1ccc(-c2csc(N/N=C\c3ccncc3)n2)cc1,-1,61*,102,.
Cc1cc(C)nc(Nc2nc(-c3ccccc3)cs2)n1,3,75*,95,.
Cc1ccc(S(=O)(=O)NCCN=C(CN2CCCC2)NS(=O)(=O)c2ccc(C)cc2)cc1,-1,0,66*,97
Cc1ccc(/C(C#N)=C\c2cn(C)c3ccccc23)cc1,.,75*,.,106
O=C(N/N=C\c1cn[nH]c1-c1ccccc1)c1cccnc1,0,72*,99,108
CC(=O)N1c2ccccc2C2(O)N=C(C)SC12 (stereo not drawn),2,51*,102,103
O=[N+]([O-])c1cc(C=Nc2ccc3ccccc3c2)ccc1Br,2,68*,104,110
Cc1nc(SCC(=O)Nn2c(-c3ccccc3)nc3ccccc3c2=O)n[nH]1,-1,74*,99,97
CC(=O)Nc1ccc2nc(-c3ccccn3)[nH]c2c1,3,35,83,108
CC(C)c1ccc(NNC(=O)C2CCC2)cc1,3,49*,102,.
O=C(N/N=C/c1cc2c(cc1Br)OCO2)c1c[nH]c2ccccc12,4,14,99,90

# Screening data (PubChem)
